Experimental data: ChEMBL document CHEMBL2177018, “Identification, synthesis, and biological evaluation of metabolites of the experimental cancer treatment drugs indotecan (LMP400) and indimitecan (LMP776) and investigation of isomerically hydroxylated indenoisoquinoline analogues as topoisomerase I poisons” (J Med Chem, 2012)
Activity calls are given as the source filed them. The rule behind the calls is not given here.

Experiments:
MCF7 = assay: Antiproliferative activity against human MCF7 cells; type: functional
How it was run: (§1)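 NCI-60 human tumour cell line panel. Initial one-dose pre-screen at 10−5 molar, then five concentrations from 10−8 to 10−4 molar. GI50 taken as the concentration giving 50% growth inhibition.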

DU-145 = assay: Antiproliferative activity against human DU145 cells; type: functional; how it was run: as §1
HCT-116 = assay: Antiproliferative activity against human HCT116 cells; type: functional; how it was run: as §1
OVCAR-3 = assay: Antiproliferative activity against human OVCAR3 cells; type: functional; how it was run: as §1
SF-539 = assay: Antiproliferative activity against human SF539 cells; type: functional; how it was run: as §1
SN12C = assay: Antiproliferative activity against human SN12C cells; type: functional; how it was run: as §1
UACC-62 = assay: Antiproliferative activity against human UACC62 cells; type: functional; how it was run: as §1
[1] = biological target: T1, DNA topoisomerase 1 (Homo sapiens) (UniProt P11387); assay: Inhibition of human recombinant Top1-mediated DNA cleavage after 20 mins by […] analysis relative to camptothecin; set-up: concentration or dose not given beside the values
T1 sequence (whole entry): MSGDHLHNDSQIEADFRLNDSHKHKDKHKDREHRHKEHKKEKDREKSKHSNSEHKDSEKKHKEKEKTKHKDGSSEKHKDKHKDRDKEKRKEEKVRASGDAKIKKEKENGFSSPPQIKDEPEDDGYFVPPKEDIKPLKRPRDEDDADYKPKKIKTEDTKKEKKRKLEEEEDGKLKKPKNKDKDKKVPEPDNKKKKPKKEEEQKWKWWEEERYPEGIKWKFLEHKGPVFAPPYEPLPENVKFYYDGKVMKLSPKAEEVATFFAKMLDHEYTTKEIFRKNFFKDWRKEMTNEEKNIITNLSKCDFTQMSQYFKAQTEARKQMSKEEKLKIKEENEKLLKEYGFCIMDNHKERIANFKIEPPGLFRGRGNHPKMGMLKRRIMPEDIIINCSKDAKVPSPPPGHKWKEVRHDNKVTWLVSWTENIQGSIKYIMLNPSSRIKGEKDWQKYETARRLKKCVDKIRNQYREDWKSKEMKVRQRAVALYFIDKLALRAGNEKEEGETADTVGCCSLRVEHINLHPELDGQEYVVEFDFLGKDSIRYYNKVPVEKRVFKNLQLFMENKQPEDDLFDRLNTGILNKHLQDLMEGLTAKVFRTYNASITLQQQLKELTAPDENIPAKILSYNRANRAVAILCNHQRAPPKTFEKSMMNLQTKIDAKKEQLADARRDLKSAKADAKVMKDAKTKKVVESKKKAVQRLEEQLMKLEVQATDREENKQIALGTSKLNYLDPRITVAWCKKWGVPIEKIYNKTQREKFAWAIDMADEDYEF
How it was run: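 Baculovirus-purified human recombinant Top1 with ~2 nM 117-bp oligonucleotide, 3′-end 32P-labelled. Compounds at 0.1–100 μM, room temperature 20 min, stopped with 0.5% SDS. 20% denaturing PAGE, phosphorimaging. Cleavage graded against 1 μM camptothecin.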

HOP-62 = assay: Antiproliferative activity against human HOP62 cells; type: functional; how it was run: as §1
Liver microsomes [2] = assay: Drug metabolism in human liver microsomes assessed as formation of 6-(3-(1H-Imidazol-1-yl)propyl)-8,9-dihydroxy-2,3-dimethoxy-5H-indeno[1,2-c]isoquinoline-5,11(6H)-dione at 10 uM after 60 mins in presence of NADPH; type: ADME, Microsome
How it was run: (§2)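 Substrate at 10 μM with pooled human liver microsomes (15 donors, mixed gender; 1 mg/mL protein) in 50 mM phosphate, pH 7.4, 37 °C. After 5 min preincubation, 1 mM NADPH started a 60 min reaction. Stopped on ice with acidified acetonitrile; supernatant dried, redissolved, LC-MS and LC-MS/MS. Controls lacked microsomes or NADPH.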

Liver microsomes [3] = assay: Drug metabolism in human liver microsomes assessed as formation of 5,6-Dihydro-3-hydroxy-6-3-(1H-imidazol-1-yl)propyl)-2-methoxy- 8,9-methylenedioxy-5,11-dioxo-11H-indeno[1,2-c]- isoquinoline at 10 uM after 60 mins in presence of NADPH; type: ADME, Microsome; how it was run: as §2
Liver microsomes [4] = assay: Drug metabolism in human liver microsomes assessed as formation of 8,9-Dihydroxy-2,3-dimethoxy-6-(3-morpholinopropyl)-5Hindeno[ 1,2-c]isoquinoline-5,11(6H)-dione at 10 uM after 60 mins in presence of NADPH; type: ADME, Microsome; details: 1 h; how it was run: as §2
Liver microsomes [5] = assay: Drug metabolism in human liver microsomes assessed as formation of 5,6-Dihydro-3-hydroxy-2-methoxy-8,9-methylenedioxy-6-3- [(morpholino)propyl)]-5,11-dioxo-11H-indeno[1,2-c]- isoquinoline at 10 uM after 60 mins in presence of NADPH; type: ADME, Microsome; details: 1 h; how it was run: as §2

GI50 (MCF7) [nM] | GI50 (DU-145) [nM] | GI50 (HCT-116) [nM] | GI50 (OVCAR-3) [nM] | inhibition [1] | Drug metabolism (Liver microsomes [2]) | Drug metabolism (Liver microsomes [3]) | Drug metabolism (Liver microsomes [4]) | Drug metabolism (Liver microsomes [5]) | SMILES | GI50 (SF-539) [nM] | GI50 (SN12C) [nM] | GI50 (UACC-62) [nM] | GI50 (HOP-62) [nM]
< 10 | < 10 | < 10 | 20 | Active | – | – | – | – | COc1cc2c(cc1O)C(=O)c1c-2n(CCCn2ccnc2)c(=O)c2cc(OC)c(OC)cc12 | < 10 | < 10 | < 10 | < 10
20 | 100 | 229 | 407 | 50% | – | – | – | – | COc1cc2c3c(n(CCCn4ccnc4)c(=O)c2cc1OC)-c1cc(O)c(O)cc1C3=O | 10 | 30 | < 10 | 40
– | – | – | – | – | Active | Active | – | – | COc1cc2c3c(n(CCCn4ccnc4)c(=O)c2cc1OC)-c1cc2c(cc1C3=O)OCO2 [INDIMITECAN] | – | – | – | –
646 | 2630 | 2400 | 4790 | 50% | – | – | – | – | COc1cc2c3c(n(CCCN4CCOCC4)c(=O)c2cc1OC)-c1cc2c(cc1C3O)OCO2 (centres undefined) | 2400 | 3390 | 776 | 2090
– | < 10 | 20 | 70 | Active | – | – | – | – | COc1cc2c(=O)n(CCCn3ccnc3)c3c(c2cc1O)C(=O)c1cc2c(cc1-3)OCO2 | < 10 | < 10 | 30 | < 10
< 10 | < 10 | < 10 | 30 | Active | – | – | – | – | COc1cc2c3c(n(CCCn4ccnc4)c(=O)c2cc1O)-c1cc2c(cc1C3=O)OCO2 | < 10 | < 10 | < 10 | < 10
144 | 257 | 279 | 871 | 50% | – | – | – | – | COc1cc2c(=O)n(CCCN3CCOCC3)c3c(c2cc1O)C(=O)c1cc2c(cc1-3)OCO2 | 335 | 195 | 282 | 257
50 | > 100000 | > 100000 | > 100000 | 50% | – | – | – | – | COc1cc2c(cc1O)-c1c(c3cc(OC)c(OC)cc3c(=O)n1CCCn1ccnc1)C2=O | – | – | 331 | > 100000
– | – | – | – | – | – | – | Active | Active | COc1cc2c3c(n(CCCN4CCOCC4)c(=O)c2cc1OC)-c1cc2c(cc1C3=O)OCO2 [INDOTECAN] | – | – | – | –
50 | 490 | 407 | 501 | Active | – | – | – | – | COc1cc2c3c(n(CCCN4CCOCC4)c(=O)c2cc1OC)-c1cc(O)c(O)cc1C3=O | 148 | 65 | 78 | 371
427 | 407 | 1350 | 1950 | 50% | – | – | – | – | COc1cc2c3c(n(CCCn4ccnc4)c(=O)c2cc1OC)-c1cc2c(cc1C3O)OCO2 (centres undefined) | 479 | 501 | 372 | 549
20 | 20 | 30 | 30 | Active | – | – | – | – | COc1cc2c(cc1O)C(=O)c1c-2n(CCCN2CCOCC2)c(=O)c2cc(OC)c(OC)cc12 | 20 | 20 | 20 | 20
30 | 204 | 2340 | 8320 | 75% | – | – | – | – | COc1cc2c(cc1O)-c1c(c3cc(OC)c(OC)cc3c(=O)n1CCCN1CCOCC1)C2=O | 282 | 191 | 70 | 180
< 10 | < 10 | 20 | 30 | 75% | – | – | – | – | COc1cc2c3c(n(CCCN4CCOCC4)c(=O)c2cc1O)-c1cc2c(cc1C3=O)OCO2 | < 10 | < 10 | < 10 | 10
